Among the data in ChEMBL document CHEMBL3259629, “Discovery and optimization of piperidyl-1,2,3-triazole ureas as potent, selective, and in vivo-active inhibitors of α/β-hydrolase domain containing 6 (ABHD6)” (J Med Chem, 2013) are inhibition values, retold here.

Test [1] deals with T1, Fatty-acid amide hydrolase 1 (Mus musculus) (UniProt O08914).
T1 sequence (whole entry): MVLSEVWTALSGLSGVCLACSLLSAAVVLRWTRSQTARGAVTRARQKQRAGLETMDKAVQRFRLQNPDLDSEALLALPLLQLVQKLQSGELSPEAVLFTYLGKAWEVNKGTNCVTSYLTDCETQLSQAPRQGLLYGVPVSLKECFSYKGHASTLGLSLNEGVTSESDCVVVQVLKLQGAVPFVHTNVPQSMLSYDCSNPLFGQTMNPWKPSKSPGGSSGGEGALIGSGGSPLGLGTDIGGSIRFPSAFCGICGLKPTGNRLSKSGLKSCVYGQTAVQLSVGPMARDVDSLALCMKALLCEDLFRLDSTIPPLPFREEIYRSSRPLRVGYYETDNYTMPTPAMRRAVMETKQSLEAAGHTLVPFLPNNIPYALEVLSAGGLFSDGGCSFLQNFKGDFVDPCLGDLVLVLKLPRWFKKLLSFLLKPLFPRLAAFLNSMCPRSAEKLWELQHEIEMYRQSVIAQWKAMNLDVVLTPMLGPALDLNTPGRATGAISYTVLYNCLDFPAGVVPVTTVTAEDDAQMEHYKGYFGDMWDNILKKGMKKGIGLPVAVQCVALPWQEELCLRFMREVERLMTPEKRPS
Particulars: Neuro2a, 3 nM.

Test [2] deals with T2, Palmitoyl-protein thioesterase ABHD10, mitochondrial (Mus musculus) (UniProt Q6PE15).
T2 sequence (whole entry): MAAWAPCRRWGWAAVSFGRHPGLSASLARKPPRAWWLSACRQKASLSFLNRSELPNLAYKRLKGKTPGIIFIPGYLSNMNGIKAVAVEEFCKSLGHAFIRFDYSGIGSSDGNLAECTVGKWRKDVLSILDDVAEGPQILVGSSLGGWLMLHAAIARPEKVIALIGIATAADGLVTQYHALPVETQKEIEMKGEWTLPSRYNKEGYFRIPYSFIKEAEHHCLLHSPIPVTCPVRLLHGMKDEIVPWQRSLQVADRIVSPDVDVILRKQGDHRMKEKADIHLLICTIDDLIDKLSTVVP
The following applies: Neuro2a, 3 nM.

Test [3] has as its target T3, Serine protease HTRA2, mitochondrial (Mus musculus) (UniProt Q9JIY5).
T3 sequence (whole entry): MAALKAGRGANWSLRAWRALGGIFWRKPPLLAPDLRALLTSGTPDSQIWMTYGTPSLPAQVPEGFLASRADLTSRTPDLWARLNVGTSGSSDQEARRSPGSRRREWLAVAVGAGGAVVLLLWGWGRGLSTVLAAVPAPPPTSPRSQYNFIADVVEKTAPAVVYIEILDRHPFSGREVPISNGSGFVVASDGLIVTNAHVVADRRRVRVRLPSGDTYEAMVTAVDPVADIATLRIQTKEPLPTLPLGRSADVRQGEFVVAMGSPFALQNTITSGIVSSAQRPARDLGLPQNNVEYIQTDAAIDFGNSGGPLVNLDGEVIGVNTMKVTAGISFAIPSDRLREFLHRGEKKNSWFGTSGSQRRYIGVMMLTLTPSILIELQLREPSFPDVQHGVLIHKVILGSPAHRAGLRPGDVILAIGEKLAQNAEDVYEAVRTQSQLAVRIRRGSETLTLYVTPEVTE
Particulars: Neuro2a, 3 nM.

The target in test [4] is T4, 85/88 kDa calcium-independent phospholipase A2 (Mus musculus) (UniProt P97819).
T4 sequence (whole entry): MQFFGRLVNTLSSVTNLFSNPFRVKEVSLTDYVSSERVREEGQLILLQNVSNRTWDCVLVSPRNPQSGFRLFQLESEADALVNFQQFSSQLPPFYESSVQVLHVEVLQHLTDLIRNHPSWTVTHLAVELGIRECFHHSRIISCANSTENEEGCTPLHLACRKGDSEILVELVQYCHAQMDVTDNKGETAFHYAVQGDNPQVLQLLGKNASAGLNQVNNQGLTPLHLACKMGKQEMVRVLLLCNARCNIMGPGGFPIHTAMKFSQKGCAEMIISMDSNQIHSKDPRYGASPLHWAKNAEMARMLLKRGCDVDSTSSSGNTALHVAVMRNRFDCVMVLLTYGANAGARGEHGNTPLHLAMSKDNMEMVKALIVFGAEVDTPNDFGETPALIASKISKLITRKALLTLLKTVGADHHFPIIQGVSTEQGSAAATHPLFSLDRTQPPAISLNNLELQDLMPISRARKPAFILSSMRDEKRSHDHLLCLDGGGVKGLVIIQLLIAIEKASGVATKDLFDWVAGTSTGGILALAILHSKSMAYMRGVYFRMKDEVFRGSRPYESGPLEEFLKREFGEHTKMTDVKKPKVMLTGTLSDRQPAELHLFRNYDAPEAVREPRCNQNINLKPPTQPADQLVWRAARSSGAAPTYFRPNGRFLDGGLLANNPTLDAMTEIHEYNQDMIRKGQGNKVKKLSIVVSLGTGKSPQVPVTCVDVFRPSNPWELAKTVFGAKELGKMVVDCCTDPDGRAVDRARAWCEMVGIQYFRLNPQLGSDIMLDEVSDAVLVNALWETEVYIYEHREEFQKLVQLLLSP
The following applies: Neuro2a, 3 nM.

For test [5], the target named is T5, Presenilin-associated rhomboid-like protein, mitochondrial (Mus musculus) (UniProt Q5XJY4).
T5 sequence (whole entry): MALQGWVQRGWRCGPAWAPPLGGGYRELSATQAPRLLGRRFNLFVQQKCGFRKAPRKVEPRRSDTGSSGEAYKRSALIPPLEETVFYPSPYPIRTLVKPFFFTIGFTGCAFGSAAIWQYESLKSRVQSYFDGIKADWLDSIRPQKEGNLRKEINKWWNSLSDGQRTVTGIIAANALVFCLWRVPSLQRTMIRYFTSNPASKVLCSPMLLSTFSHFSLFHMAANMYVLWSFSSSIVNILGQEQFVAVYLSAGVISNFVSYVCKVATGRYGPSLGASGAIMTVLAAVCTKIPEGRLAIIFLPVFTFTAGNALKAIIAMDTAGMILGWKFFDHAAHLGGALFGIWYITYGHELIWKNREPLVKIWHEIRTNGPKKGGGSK
The following applies: Neuro2a, 3 nM.

A further test relates to Mus musculus. The test can be described thus: In vivo inhibition of ABHD6 in C57Bl/6 mouse liver at 1 mg/kg, ip after 4 hrs by HT-10-labelled gel-based competitive ABPP assay. It is filed as functional, organism-based. Further details: dose 1 mg/kg. The essentials:
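C57Bl/6 mice dosed i.p. at 0.1, 0.5 or 1 mg kg⁻¹ in 18:1:1 saline/ethanol/PEG40 (ethoxylated castor oil), 10 μL g⁻¹. Killed after 4 hr under isoflurane by cervical dislocation. Brain and liver membrane fractions (100,000 × g) labelled with FP-rhodamine or HT-01 (1 μM, 30 min, 37 °C), then SDS-PAGE and in-gel fluorescence scanning. Liver ABHD6 read from HT-01 gels.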

Calls of active or inactive are those of the source. The rule behind the calls is not given here.

By inhibition is commonly meant how much of the control response was suppressed. As to `O=C(c1cccc(-c2ccc(-c3cn(C(=O)N4CCCCC4c4ccccc4)nn3)cc2)c1)N1CCCCC1` (racemic), the inhibition in test [1], in test [2], in test [3], in test [4] and in test [5] was under 50% throughout.
On to `O=C(O)c1cccc(-c2ccc(-c3cn(C(=O)N4CCCCC4Cc4ccccc4)nn3)cc2)c1` (racemic), for which the inhibition in test [1], in test [2], in test [3], in test [4] and in test [5] was under 50% throughout. In addition, the inhibition result with Mus musculus was “Active”.
For the compound `O=C(N1CCCCC1c1ccccc1)n1cc(-c2ccc(-c3cccc(CO)c3)cc2)nn1` (racemic), the inhibition in test [1], in test [2], in test [3], in test [4] and in test [5] was under 50% throughout. For the same compound, the inhibition result in the test with Mus musculus is “Active”.
